Shown are actives, neighbours in structure and some others; about 3.9% of the full set was active somewhere.
STAT1 act – increases IFN-gamma driven STAT1 reporter signal. NIH 3T3 STAT1-luciferase reporter, luminescence; 100% = IFN-gamma alone, no compound. activation (% of control), % at 5.5 µM. 200,000 compounds, 2.6% hits. AID 932;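 active = activation above the screen-wide mean activation plus 3 SD, cut at about 130% in these data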
APP 5'UTR act – activates APP 5'UTR luciferase reporter. SH-SY5Y APP 5'UTR luciferase reporter, luminescence; zero percent = DMSO vehicle wells. activation, % at 2 µM. 190,000 compounds, 1% hits. AID 1276;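 active = activation above a set limit, based on mean plus 3 SD of controls, cut at about 140% in these data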
NF-kB expr up – compounds increasing NF-kB expression in human neuronal cells; NF-kB reporter expression; stronger effect = higher value; fold change at 12.5 µM; 190,000 compounds, 1.6% hits; AID 1239; in the data active = fold change above about 3.3
FLuc inhib CS – inhibits firefly luciferase, flagging false hits in luciferase inhibition screens. P08659. ATPLite firefly luciferase biochemical luminescence, 10 min. inhibition, % at 10 µM. 200,000 compounds, 1.5% hits;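 active = inhibition above about 50% when tested at 10 µM, limit read from the data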
Target sequence (P08659 whole entry, looked up): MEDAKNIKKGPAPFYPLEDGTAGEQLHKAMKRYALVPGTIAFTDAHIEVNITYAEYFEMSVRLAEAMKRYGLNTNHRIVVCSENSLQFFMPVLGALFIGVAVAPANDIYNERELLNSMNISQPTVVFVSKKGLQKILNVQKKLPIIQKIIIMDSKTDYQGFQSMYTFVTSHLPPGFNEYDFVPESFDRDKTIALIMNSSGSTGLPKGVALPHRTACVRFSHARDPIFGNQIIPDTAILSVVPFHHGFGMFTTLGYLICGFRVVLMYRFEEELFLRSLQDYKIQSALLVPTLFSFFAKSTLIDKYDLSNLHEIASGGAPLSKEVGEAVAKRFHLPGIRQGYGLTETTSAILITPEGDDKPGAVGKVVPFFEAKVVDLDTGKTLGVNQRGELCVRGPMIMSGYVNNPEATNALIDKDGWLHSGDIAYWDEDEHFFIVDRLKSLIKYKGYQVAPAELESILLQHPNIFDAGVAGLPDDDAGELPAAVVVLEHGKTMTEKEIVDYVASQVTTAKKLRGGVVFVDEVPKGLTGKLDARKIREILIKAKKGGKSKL
Rad51 HR inh – Rad51 (human) homologous recombination inhibition. hRad51 DNA strand exchange, fluorescence dequenching. inhibition, % at 10 µM. Q06609. 200,000 compounds, 0.085% hits. AID 1385;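 active = inhibition above 40% at the single screening dose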
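Assay system: Human Rad51 nucleoprotein filaments preassembled on unlabelled ssDNA | Reagent: Donor/quencher-labelled 47-bp dsDNA substrate | Doses: One concentration, 10 µM final | Times: 37 °C 15-min filament assembly, 30-min compound preincubation, 15-min exchange | Technique: Fluorescein emission 520 nm, excitation 485 nm | Benchmarks: Plate control and blank wells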
FLuc stim CS – affects firefly luciferase, flagging false hits in luciferase stimulation screens | P08659 | ATPlite luciferase biochemical, luminescence, 10 min; 0 = ATP-free wells, 1 = DMSO control | activation factor at 10 µM | 200,000 tested, under 10 active | AID 1027;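 active = luciferase activation factor, scaled between plate controls, of at least 2 with compound at 10 µM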
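Material: Luciferase/luciferin reagent mix | Doses: Test compounds dosed from 2 mM stocks in 100% DMSO | Timing: 10 min incubation after luciferase reagent addition, room temperature | Measured by: Luminescence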
Numbers stand for hits; 0 = inactive; - = no result shown.

SMILES	STAT1 act	APP 5'UTR act	NF-kB expr up	FLuc inhib CS	Rad51 HR inh	FLuc stim CS
Cc1cc(C(=O)CN2C(=O)C(=O)N(C3CCCC3)C2=O)c(C)n1-c1ccc(F)cc1	0	0	0	0	0	0
O=C(O)CCCC(=O)N1CCc2cc(S(=O)(=O)NCc3ccc(F)cc3)ccc21	0	0	0	0	0	0
CC(C)Nc1ncnc2c1cnn2-c1ccccc1	135.6	0	4.04	78.9	0	0
O=C(COc1ccc(Br)cc1Br)NC1CCCC1	141	0	0	0	0	0
Cc1ccc(NC(=O)c2ccco2)c([N+](=O)[O-])c1	139	0	-	0	-	0
NC(=O)CSc1nc2sc3c(c2c2ncnn12)CCCC3	0	0	0	0	0	0
COc1ccccc1Nc1nc(N)nc(CSC(=S)N2CCCCC2)n1	-	-	-	-	0	-
COc1ccc2cc(C(=O)NCc3ccco3)c(=O)oc2c1	0	0	3.9	0	0	0
Cc1cc(C)nc(Nc2n[nH]c(-c3ccccc3Cl)n2)n1	0	0	0	58	0	0
Cc1ccccc1N=CC1=C(O)c2ccccc2C1=O	0	140.3	0	96.1	0	0
Cc1[nH]c2ccccc2c1C(=O)C(=O)NCc1ccco1	0	0	0	0	0	0
O=C(/C=C/c1ccc(Cl)c([N+](=O)[O-])c1)Nc1ccc(N2CCCC2)cc1	0	0	0	0	54.9	0
N#CC1(c2ccc(NC(=O)c3ccccc3)cc2)CCCC1	147	0	0	61	0	0
Cc1ccc(C(=O)c2cc3ccccc3o2)cc1C	136	0	3.7	0	0	0
CCn1cnc2cc(NCc3nc4ccccc4n3Cc3ccccc3)ccc21	148	168	0	0	0	0
CCN(CC)C(=O)Oc1cc(=O)n2c3c(cccc13)CCC2	0	0	0	0	-	0
O=C(O)c1ccccc1NN=C1CCCCC1	138	0	3.4	0	0	0
Cc1ccc(-n2nc(C)c(NC(=O)CCl)c2C)cc1	0	0	0	0	0	0
COc1ccc2c(c1)Cc1sc(NC(=O)c3cccnc3)nc1-2	0	0	0	0	0	0
Cc1ccc(NC(=O)Nc2cc(C)on2)cc1	130	0	0	0	0	0
Cc1ccc2nc(-c3ccc(NC(=O)COC(=O)c4cncc(Br)c4)cc3)sc2c1	144	152	6.5	0	0	0
O=C(N/N=C/C(Br)=C\c1ccccc1)c1n[nH]c2c1CCC2	129.3	0	8.35	0	-	0
Cc1ccc(/C=C/C(=O)c2c(C)nc3ccccn23)cc1	146.9	195.6	3.59	54.0	0	0
C[C@H]1O[C@H](O[C@H]2[C@H](O)[C@@H](O)[C@@H](O[C@H]3[C@H](O)[C@@H](O)C(O)O[C@@H]3CO)O[C@@H]2CO)[C@H](O)[C@@H](O)[C@@H]1N[C@H]1C=C(CO)[C@@H](O)[C@H](O)[C@H]1O (some centres undefined)	-	-	-	0	0	0
NC1=NC(=O)/C(=C\C=C\c2ccccc2)S1	134	0	0	0	0	0
SMILES	STAT1 act	APP 5'UTR act	NF-kB expr up	FLuc inhib CS	Rad51 HR inh	FLuc stim CS
CC(/C=N/NC(=O)Cc1cccs1)=C\c1ccccc1	0	0	0	0	0	0
CCn1cc(CNC(=O)CCc2nnc(CCC3CCCCC3)o2)cn1	0	0	0	0	0	0
N#CCc1nc(CSc2nc3ccccc3o2)cs1	0	0	0	0	0	0
CCOC(=O)c1ccc2ncc(-c3ccccc3)nc2c1	148.2	138.7	4.21	74.3	0	0
CC(=O)OCC1(C)CN(c2ccccc2)NC1=O (centres undefined)	0	0	0	0	0	0
N#C/C(=C(/O)CCl)c1nc(-c2ccccc2)cs1	-	-	-	-	0	-
COc1cccc(C(=O)NNC(=O)Cc2cccs2)c1	0	0	0	0	0	0
Cc1cc(-c2ccccc2)n2ncc(-c3ccccc3)c2n1	143	166	0	85	-	0
NC(=O)c1cc2cc([N+](=O)[O-])ccc2oc1=O	0	0	0	0	0	0
CCOC(=O)c1c(C)[nH]c(C(=O)NNC(=O)c2ccccc2)c1C	146	164	3.4	0	0	0
O=C(CSc1nnc(-c2cccc(Cl)c2)o1)Nc1ccc2c(c1)OCCO2	0	159	0	0	0	0
CCOc1ccc(-c2ccc(SCc3ccccn3)nn2)cc1	129	0	0	0	0	0
COC(=O)c1c(NC(=O)Cn2cnc([N+](=O)[O-])n2)sc2c1CCC(C)C2 (centres undefined)	0	0	0	0	-	0

Compound activity: PubChem BioAssay, several laboratories
